According to ChEMBL document CHEMBL1144157, “Synthesis of new 1-phenyl-3-{4-[(2E)-3-phenylprop-2-enoyl]phenyl}-thiourea and urea derivatives with anti-nociceptive activity” (2008):
Calls of active or inactive are those of the source.

Assays:
[1] = system: Mus musculus; experiment: Antinociceptive activity against formalin-induced paw pain in ip dosed Swiss mouse pretreated 30 mins before formalin challenge assessed after 15 to 30 mins; format: functional; conditions: for ED50: read-out: ID50 (the source's name)
How it was run: (§1)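 Mice given compound (6–30 mg/kg, ip) or saline 30 min before intraplantar injection into the right hind paw of 20 µl 2.5% formalin (0.92% formaldehyde) in saline. Paw-licking time scored in a glass cylinder with a 45° mirror, 0–5 min (early phase) and 15–30 min (late phase). n = 6. ID50 as geometric mean with 95% confidence limits.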

[2] = system: Mus musculus; experiment: Antinociceptive activity against formalin-induced paw pain in ip dosed Swiss mouse pretreated 30 mins before formalin challenge assessed after 0 to 5 mins; format: functional; conditions: for ED50: read-out: ID50 (the source's name); how it was run: as §1
[3] = system: Mus musculus; experiment: Antinociceptive activity against acetic acid-induced abdominal constrictions in ip dosed Swiss mouse pretreated 30 mins before acetic acid challenge; format: functional; conditions: Abdomen; for ED50: read-out: ID50 (the source's name)
How it was run: (§2)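 Swiss mice (25–35 g), 10 ml/kg ip of compound (1–60 mg/kg) or 0.9% NaCl control, given 30 min before ip 0.6% acetic acid. Abdominal constrictions with hind-limb stretching counted cumulatively over 20 min, mice in separate glass funnels at 20–22 °C. Groups of six to eight. ID50 is the geometric mean with 95% confidence limits, found by graphical interpolation.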

[4] = system: Mus musculus; experiment: Antinociceptive activity against acetic acid-induced abdominal constrictions in Swiss mouse assessed as maximal inhibition at 10 mg/kg, ip pretreated 30 mins before acetic acid challenge; format: functional; conditions: Abdomen, route intraperitoneal; how it was run: as §2
[5] = system: Mus musculus; experiment: Antinociceptive activity against formalin-induced paw pain in Swiss mouse assessed as maximal inhibition at 6 mg/kg, ip pretreated 30 mins before formalin challenge assessed after 15 to 30 mins; format: functional; conditions: route intraperitoneal; how it was run: as §1
[6] = system: Mus musculus; experiment: Antinociceptive activity against formalin-induced paw pain in Swiss mouse assessed as maximal inhibition at 10 mg/kg, ip pretreated 30 mins before formalin challenge assessed after 0 to 5 mins; format: functional; conditions: route intraperitoneal; how it was run: as §1
[7] = system: Mus musculus; experiment: Antinociceptive activity against formalin-induced paw pain in Swiss mouse assessed as maximal inhibition at 30 mg/kg, ip pretreated 30 mins before formalin challenge assessed after 15 to 30 mins; format: functional; conditions: route intraperitoneal; how it was run: as §1
[8] = system: Mus musculus; experiment: Antinociceptive activity against acetic acid-induced abdominal constrictions in Swiss mouse assessed as maximal inhibition at 100 mg/kg, po pretreated 30 mins before acetic acid challenge; format: functional; conditions: Abdomen
How it was run: (§3)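 Oral pretreatment (50–200 mg/kg) of Swiss mice before ip 0.6% acetic acid. Writhing (abdominal contractions plus hind-limb stretching) counted cumulatively for 20 min at 20–22 °C. Six animals per group, mean ± s.e.m. ID50 with 95% confidence limits obtained by graphical interpolation.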

[9] = system: Mus musculus; experiment: Antinociceptive activity against formalin-induced paw pain in Swiss mouse assessed as maximal inhibition at 30 mg/kg, ip pretreated 30 mins before formalin challenge assessed after 0 to 5 mins; format: functional; conditions: route intraperitoneal; how it was run: as §1
[10] = system: Mus musculus; experiment: Antinociceptive activity against acetic acid-induced abdominal constrictions in po dosed Swiss mouse pretreated 30 mins before acetic acid challenge; format: functional; conditions: Abdomen, read-out: ID50 (the source's name); how it was run: as §3
[11] = system: Mus musculus; experiment: Antinociceptive activity against heat-induced paw licking in Swiss mouse assessed as increase in licking latency period at 10 mg/kg, ip pretreated 30 mins before heat challenge by hot plate method; format: functional, organism-based; set-up: dose 10 mg/kg
How it was run: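 Mice dosed ip (10 mg/kg), saline, or morphine sc, 30 min before placement on a plate held at 56 ± 1 °C. Latency to hind-paw licking, paw shaking or jumping recorded. Animals with baseline latency above 20 s excluded; cut-off 30 s. n = 6.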

[12] = system: Mus musculus; experiment: Antinociceptive activity against glutamate-induced paw pain in Swiss mouse assessed as maximal inhibition at 10 mg/kg, ip pretreated 30 mins before glutamate challenge; format: functional; conditions: route intraperitoneal
How it was run: (§4)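 Mice treated ip (6–30 mg/kg) 30 min before intraplantar injection into the right hind paw of 20 µl glutamate in PBS (30 µmol/paw). Time spent licking or biting the paw timed over 0–15 min in glass cylinders. n = 6. ID50 reported with 95% confidence limits.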

[13] = system: Mus musculus; experiment: Antinociceptive activity against acetic acid-induced abdominal constrictions in Swiss mouse assessed as maximal inhibition at 200 mg/kg, po pretreated 30 mins before acetic acid challenge; format: functional; conditions: Abdomen; how it was run: as §3
[14] = system: Mus musculus; experiment: Antinociceptive activity against formalin-induced paw pain in Swiss mouse assessed as maximal inhibition at 10 mg/kg, ip pretreated 30 mins before formalin challenge assessed after 15 to 30 mins; format: functional; conditions: route intraperitoneal; how it was run: as §1
[15] = system: Mus musculus; experiment: Antinociceptive activity against glutamate-induced paw pain in ip dosed Swiss mouse pretreated 30 mins before glutamate challenge; format: functional; conditions: read-out: ID50 (the source's name); how it was run: as §4
[16] = system: Mus musculus; experiment: Antinociceptive activity against capsaicin-induced paw pain in Swiss mouse assessed as maximal inhibition at 10 mg/kg, ip pretreated 30 mins before capsaicin challenge; format: functional, organism-based; set-up: dose 10 mg/kg
[17] = system: Mus musculus; experiment: Antinociceptive activity against glutamate-induced paw pain in Swiss mouse assessed as maximal inhibition at 30 mg/kg, ip pretreated 30 mins before glutamate challenge; format: functional; conditions: route intraperitoneal; how it was run: as §4
[18] = system: Mus musculus; experiment: Antinociceptive activity against acetic acid-induced abdominal constrictions in Swiss mouse assessed as maximal inhibition at 50 mg/kg, po pretreated 30 mins before acetic acid challenge; format: functional; conditions: Abdomen; how it was run: as §3
[19] = system: Mus musculus; experiment: Antinociceptive activity against acetic acid-induced abdominal constrictions in Swiss mouse at 60 mg/kg, ip pretreated 30 mins before acetic acid challenge; format: functional, organism-based; set-up: dose 60 mg/kg; conditions: Abdomen; how it was run: as §2

Row | SMILES | Activity [3] | ED50 [3] [µmol/kg] | inhibition in vivo at 10 mg/kg [4] [%] | further results
1 | O=C(O)Cc1ccccc1Nc1c(Cl)cccc1Cl [DICLOFENAC] |  |  |  | ED50 [1]: 34.5 µmol/kg; ED50 [2]: > 94 µmol/kg
2 | O=C(/C=C/c1ccc(Cl)cc1)c1ccc(NC(=S)Nc2ccc(Cl)cc2)cc1 | Dose-dependent effect | 7.59 | 100 | 
3 | COc1ccc(/C=C/C(=O)c2ccc(NC(=S)Nc3ccc(Cl)cc3)cc2)cc1 | Dose-dependent effect | 10.4 | 92 | 
4 | O=C(/C=C/c1ccccc1)c1ccc(NC(=S)Nc2ccc(Cl)cc2)cc1 | Dose-dependent effect | 3.03 | 94.5 | inhibition in vivo at 6 mg/kg [5]: 51%; inhibition in vivo at 10 mg/kg [6]: 37.8%; inhibition in vivo at 30 mg/kg [7]: 78.7%; inhibition in vivo at 100 mg/kg [8]: 43.4%; inhibition in vivo at 30 mg/kg [9]: 53.9%; ED50 [10]: 378 µmol/kg; Activity [11]: inactive; inhibition in vivo at 10 mg/kg [12]: 42.6%; inhibition in vivo at 200 mg/kg [13]: 55%; Activity [1]: Dose-dependent effect; ED50 [1]: 26.9 µmol/kg; inhibition in vivo at 10 mg/kg [14]: 62.6%; Activity [2]: Dose-dependent effect; ED50 [2]: 69.3 µmol/kg; ED50 [15]: 62.1 µmol/kg; Activity [16]: inactive; inhibition in vivo at 30 mg/kg [17]: 58.3%; inhibition in vivo at 50 mg/kg [18]: 23.5%
5 | Cc1ccc(/C=C/C(=O)c2ccc(NC(=O)Nc3ccc(Cl)cc3)cc2)cc1 | Dose-dependent effect | 39.7 | 42.8 | 
6 | Cc1c(N(C)CS(=O)(=O)O)c(=O)n(-c2ccccc2)n1C [DIPYRONE SODIUM] |  | 162 | 33 | ED50 [1]: 264 µmol/kg; ED50 [2]: 154 µmol/kg
7 | CC(=O)Oc1ccccc1C(=O)O [ASPIRIN] |  |  | 35 | ED50 [10]: 605 µmol/kg; Activity [2]: inactive; Activity [16]: inactive
8 | Cc1ccc(/C=C/C(=O)c2ccc(NC(=S)Nc3ccc(Cl)cc3)cc2)cc1 | Dose-dependent effect | 13.1 | 75.3 | 
9 | CC(=O)Nc1ccc(O)cc1 [ACETAMINOPHEN] |  |  | 38 | ED50 [10]: 1140 µmol/kg; Activity [2]: inactive; Activity [16]: inactive
10 | O=C(/C=C/c1ccc(Cl)c(Cl)c1)c1ccc(NC(=S)Nc2ccc(Cl)cc2)cc1 | Dose-dependent effect | 6.15 | 97.5 | 
11 | O=C(Nc1ccc(Cl)cc1)Nc1ccc(C(=O)/C=C/c2ccc(Cl)cc2)cc1 | Dose-dependent effect | 45.4 | 51 | 
12 | O=C(Nc1ccc(Cl)cc1)Nc1ccc(C(=O)/C=C/c2ccc(Cl)c(Cl)c2)cc1 |  |  | 21.6 | Activity [19]: inactive
13 | COc1ccc(/C=C/C(=O)c2ccc(NC(=O)Nc3ccc(Cl)cc3)cc2)cc1 | Dose-dependent effect | 31.1 | 84.4 | 
14 | O=C(Nc1ccc(Cl)cc1)Nc1ccc(C(=O)/C=C/c2ccccc2)cc1 | Dose-dependent effect | 7.25 | 74.6 | 
